ROCK2 blocker – ROCK2 (human) kinase inhibition; purified ROCK2, Kinase-Glo ATP depletion luminescence; AID 604; O75116; 60,000 tested, 0.35% active; inhibition, % at 6 µM;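 active = inhibition above the screen-wide mean inhibition plus 3 SD, cut at about 18% in these data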
RORa activator – RORA (human) activation. P35398. CHO-K1 Gal4-RORA LBD luciferase reporter, luminescence; percent increase over mock-subtracted basal signal. 65,000 tested, 1.5% active. activation, % at 10 µM;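 active = activation above the mean of all tested compounds plus 3 SD, cut at about 49% in these data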
Target sequence (P35398 whole entry, looked up, the tested form may be a part): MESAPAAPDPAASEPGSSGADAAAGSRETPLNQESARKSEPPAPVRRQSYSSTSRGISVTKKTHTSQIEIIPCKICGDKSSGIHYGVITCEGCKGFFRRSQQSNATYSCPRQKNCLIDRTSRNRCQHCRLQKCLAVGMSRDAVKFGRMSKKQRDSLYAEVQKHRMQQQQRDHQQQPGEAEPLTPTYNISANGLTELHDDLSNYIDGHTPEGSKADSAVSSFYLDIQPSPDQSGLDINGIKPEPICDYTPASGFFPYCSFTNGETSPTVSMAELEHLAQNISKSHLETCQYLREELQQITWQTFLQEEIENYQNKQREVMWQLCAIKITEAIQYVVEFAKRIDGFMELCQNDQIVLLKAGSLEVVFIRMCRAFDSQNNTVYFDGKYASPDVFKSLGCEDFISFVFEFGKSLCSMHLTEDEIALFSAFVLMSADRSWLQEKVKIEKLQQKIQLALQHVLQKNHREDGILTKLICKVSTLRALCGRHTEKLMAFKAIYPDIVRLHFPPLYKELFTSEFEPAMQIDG
JNK3 inh – JNK3 (human) kinase inhibition; P53779; purified JNK3 kinase activity, HTS; inhibition, % at 8 µM; 60,000 tested, 0.61% active; in the data active = inhibition above about 17%
WNV protease inh – inhibitors of West Nile virus NS2B-NS3 protease. P06935. WNV NS2B-NS3 protease, fluorogenic substrate Ex360/Em465; stronger effect = lower value. z-score (test concentration not listed). 65,000 tested, 0.18% active. AID 577; in the data active = z-score below about -3
PKA kinase inh – blocks human protein kinase A activity | 65,000 tested, 0.1% active | PKA Kemptide phosphorylation, Kinase-Glo ATP luminescence | inhibition, % at 6 µM;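 active = inhibition above the screen-wide mean inhibition plus 3 SD, cut at about 21% in these data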
SF-1 act – SF-1 (human) activation | activation, % at 10 µM | CHO-K1 Gal4-SF-1 LBD luciferase reporter; % increase over DMSO SF-1-specific signal | Q13285 | 65,000 tested, 1.9% active;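 active = activation above the mean activation of all tested compounds plus 3 SD, cut at about 50% in these data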
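Compound – one dose, 10 µM compound, 1% DMSO · Test system – transient Gal4-SF-1 LBD reporter, CHO-K1 · Input – 4,000 cells in each well · Read-out basis – percent activation relative to DMSO median and mock-transfected background · Replicates – single measurement per compound · Technique – steady-glow luciferase luminescence, read after 15 min reagent incubation · Timing – 20 h compound treatment, 37 °C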
Hits are given with their value; - = inactive; . = no result shown. Rows were chosen to be rich in hits. Some 3.4% of all compounds tested hit in one or more screens of this group.

SMILES | ROCK2 blocker | RORa activator | JNK3 inh | WNV protease inh | PKA kinase inh | SF-1 act
Cc1cc2c(ccc3[nH]onc32)n1 | 18.5 | - | - | - | 28.6 | -
O=c1c2ccccc2nc2n1CCN2Cc1ccc(Cl)cc1 | - | - | - | - | - | -
CC(C)(C)n1ncc2c(=O)n(CC(=O)c3ccccc3)cnc21 | - | 54.9 | - | - | - | 93.4
CCN1CCN(C(=O)C2c3cc(OC)c(OC)cc3C(=O)N3CCc4ccccc4C23)CC1 (stereo not given) | - | - | - | -3.25 | - | -
Cc1ccc2c(c1)c1ncnc(N3CCC4(CC3)OCCO4)c1n2C | - | 62.1 | - | - | - | 67.3
COC(=O)c1ccc(NC(=O)c2cccc(OC)c2)cc1 | - | 49 | - | - | - | -
COc1ccc(Nc2nc3c(c(=O)n(C)c(=O)n3C)n2CCO)cc1 | - | - | - | - | - | -
CC(C)(C)C(=O)C(Oc1cccc2nonc12)n1cncn1 (stereo not given) | - | - | - | - | - | -
O=C(COC(=O)Cc1cccs1)Nc1ccccc1 | - | - | - | - | - | -
CCCCCOc1ccc(CN2CCOCC2)cc1Cl | - | - | - | - | - | 61
COc1ccccc1CCNC(=O)c1cnn2c(C(F)F)cc(C)nc12 | - | - | - | - | - | -
c1cncc(-c2nnc(-c3ccco3)o2)c1 | - | - | - | - | - | -
Cc1ccc(-n2cc3c(=O)n(C)c(=O)n(C)c3c2)cc1C | - | - | - | - | - | -
CCN(CC)C(=O)c1cc(-c2ccc(Br)cc2)on1 | - | - | - | - | - | 56
COc1ccc(C)cc1S(=O)(=O)N(CC(N)=O)Cc1ccccc1 | - | - | - | - | - | -
O=C1C(C=Nc2ccccc2O)=C(O)c2ccccc21 | - | - | 35 | - | - | -
CN1CCN(c2ccc(NC(=O)c3ccc4c(c3)OCO4)cc2)CC1 | - | - | - | - | - | 61
COc1ccc(NC(=O)c2ccc3c(c2)OCO3)cc1Cl | - | - | - | - | - | 53
Nc1ccccc1SCc1cn2ccccc2n1 | - | 49 | - | - | - | -
O=C(c1ccco1)n1c(=S)nc2ccccn21 | - | 77 | - | - | - | -
Cc1ccc(S(=O)(=O)Nc2c(C)n(C)n(-c3ccccc3)c2=O)cc1C(=O)NCc1ccccn1 | - | - | - | - | - | -
CCOC(=O)c1ccc(N2C(=O)c3n[nH]c(C)c3C2c2ccco2)cc1 (stereo not given) | - | - | - | - | - | -
CC(C)OC(=O)c1ccc(NC(=O)C2C3CC4OC(=O)C2C4C3)cc1 (stereo not given) | - | - | - | - | - | 56.4
Cc1cccc(-n2ncc3c(NCc4cccs4)ncnc32)c1 | - | - | 22 | - | - | -
Cc1cc(NCCCN2CCOCC2)n2ncc(-c3ccc(Cl)cc3)c2n1 | - | 62 | - | - | - | 70
SMILES | ROCK2 blocker | RORa activator | JNK3 inh | WNV protease inh | PKA kinase inh | SF-1 act
O=c1oc2ccccc2n1CSC1=NCCS1 | - | - | - | - | - | -
Clc1cc(NCc2cccs2)ccc1N1CCOCC1 | - | - | - | - | - | -
CC1CN(c2nc3c(c(=O)[nH]c(=O)n3C)n2Cc2ccccc2F)CC(C)O1 (stereo not given) | . | - | . | - | - | -
Cc1nn(C(=O)c2cccs2)c(N)c1-c1ccccc1 | - | 57 | - | - | - | 54
CCOC(=O)c1c(C)nc(-c2ccccc2)nc1NC(C)=O | - | - | - | - | - | -
c1ccc(OCCSc2nnnn2-c2ccccc2)cc1 | - | - | - | - | - | 63
CCCOC(=O)c1ccc(NC(=O)c2ccoc2C)cc1 | - | - | - | - | - | 63
CCOC(=O)CN(C(=O)CSc1nnc2c(n1)[nH]c1ccc(OC)cc12)c1ccc(F)cc1 | - | - | - | - | - | -
Cc1c(NC(=O)C(C)N2CC(C)OC(C)C2)c(=O)n(-c2ccccc2)n1C (stereo not given) | - | - | - | - | - | -
COCC(=O)NC1CCN(C(=O)Nc2ccc(Br)cc2)CC1 | - | - | - | - | - | -
O=C1C2C3C=CC(C3)C2C(=O)N1c1n[nH]c(CCc2ccccc2)n1 (stereo not given) | - | - | - | - | - | -
Cc1ccnc2c(N3C(=O)C4C5C=CC(C5)C4C3=O)cccc12 (stereo not given) | - | - | - | - | - | -
CC(=O)c1sc(NC(=O)C2COc3ccccc3O2)nc1C (stereo not given) | - | - | - | - | - | -
COc1ccc2nc(N3CCCC(C(=O)NCCCN4CCN(C)CC4)C3)sc2c1 (stereo not given) | . | - | . | - | - | -
Cc1cc(OC(=O)c2ccccc2)n(CCC#N)n1 | - | - | - | -11 | - | -
Cc1cc(N2CCOCC2)c2c(N)c(C)cc(C)c2n1 | 18.8 | - | - | - | - | -
COc1ccc(CC(=O)N2CCNC2=O)cc1 | - | - | - | - | - | -
C=CCSc1nncn1/N=C/c1ccc(OC)cc1 | - | 91 | - | - | - | 83
CCOCCCn1c(=S)[nH]c2cc3c(cc2c1=O)OCO3 | . | - | . | - | - | -
Brc1cccc(-c2nnc(-c3ccccc3)o2)c1 | - | - | - | - | - | 60
CCCCN(CC)CCNC(=O)C1c2cc(OC)c(OC)cc2C(=O)N2CCc3ccccc3C12 (stereo not given) | - | - | - | - | - | -
COC(=O)c1ccc(NC(=O)c2ccc3c(c2)OCO3)cc1 | - | - | - | - | - | 53
Oc1ccc(-c2nc3cnccn3c2Nc2ccc3c(c2)OCCO3)cc1 | - | 53 | - | - | - | -
Cc1ccc(-c2nnc(-c3ccccc3)o2)cc1Br | - | - | - | - | - | -
COC(=O)C1=C(C)N2C(=O)CSC2=NC1c1ccc2c(c1)OCO2 (stereo not given) | - | - | - | - | - | -
SMILES | ROCK2 blocker | RORa activator | JNK3 inh | WNV protease inh | PKA kinase inh | SF-1 act
Clc1ccc(-c2nnc(-c3ccco3)o2)cc1 | - | 50 | - | - | - | -
COCc1cc(=O)n2[nH]c(-c3ccccc3)cc2n1 | - | - | - | - | - | -
COc1ccc2c(c1OC)C(=O)N1c3ccccc3COC21 (stereo not given) | - | 82 | - | - | - | 51
Cc1cc(C(F)F)n2ncc(C(=O)NCc3ccccc3C(F)(F)F)c2n1 | - | - | 19 | - | - | -
Cc1ccc2nc(C(F)OC(F)(F)F)[nH]c2c1 (stereo not given) | - | - | - | - | - | -
O=C(C1CCCN(Cc2ccccc2Br)C1)N1CCCCC1 (stereo not given) | - | - | - | - | - | -
CC(=NCc1ccco1)c1c(O)n(C2CCCCC2)c(=O)[nH]c1=O | - | - | - | - | - | -
Cc1ccn2cc(CNS(=O)(=O)c3ccc(Cl)s3)nc2c1 | - | - | - | - | - | -
O=C(NC1CCCCC1)c1cc2nc(-c3ccco3)cc(C(F)(F)F)n2n1 | - | - | - | - | - | -
CCCN1C=CC(=C2C(=O)c3ccccc3C2=O)C=C1 | - | - | 56 | - | - | -

Screening results (PubChem)
